This note sets out measurements from ChEMBL document CHEMBL2169816, “Noncyclam tetraamines inhibit CXC chemokine receptor type 4 and target glioma-initiating cells” (J Med Chem, 2012).

Active and inactive are the calls of the source. The calls are words filed in the database; no cut-off is given here. Some results are limits rather than exact numbers.

The subject of one data set is MT4. Description: (§1) Cytotoxicity against human MT4 cells expressing CXCR4 after 5 days by MTT assay. It counts as cell-based. The settings on record: mt4, 120 h, 120 h. The method in brief:
(§2)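 MT-4 cells, infected or not with HIV-1, exposed to a range of compound concentrations and left to proliferate for 5 days. Viable cells were counted by MTT colorimetric read-out. EC50 comes from protection against virus-induced cytopathic effect and CC50 from viability of uninfected cells.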
(Tetrazolium assays rely on reduction of a dye to a coloured formazan, in cell work by metabolically active cells.)

Data set [1] relates to Human immunodeficiency virus 1. Description: Antiviral activity against HIV1 infected in MT4 cells expressing CXCR4 assessed as inhibition of virus-induced cytopathic effect after 5 days. The class given is functional, organism-based. The method in brief:
as §2
For orientation: Damage to the host cells serves as the signal in cytopathic effect assays.

Data set [2] has as its system CD44null. Description: Effect on human GBM2 cell differentiation assessed as increase in CD44null cells after 7 days by flow cytometric analysis. It counts as functional, cell-based. Summed up: (§3)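 Patient-derived GBM neurospheres were treated with 1 μM inhibitor for 7 days, then dissociated and blocked 15 min with 10 μg/mL human IgG. Staining was FITC anti-CD44 or IgG2b isotype, 20 min on ice in the dark, then PBS wash and propidium iodide to exclude dying cells. Flow cytometry gave CD44 null fraction and CD44 low/CD44 null ratio.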
(In general: In flow cytometry, cells or beads pass a laser one at a time.)

In data set [3] the test system is CD44null. Description: Effect on human GBM1 cell differentiation assessed as increase in CD44null cells after 7 days by flow cytometric analysis. It counts as functional, cell-based. The method in brief:
as §3

Data set [4] is described as follows: Cytotoxicity against human GBM1 assessed as cell viability after 7 days by trypan blue staining method in presence of CXCL12 relative to control. To be noted: GBM1 cells, read-out: Activity. Summed up: (§4)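 Dissociated neurospheres (acutase, 3 min) were counted and equal numbers seeded in triplicate per condition. Cells were treated or not with CXCR4 inhibitors (1 μM), with or without CXCL12. After 7 days cells were counted and viability expressed relative to untreated control.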

Data set [5] is described as follows: Cytotoxicity against human GBM1 assessed as cell viability after 7 days by trypan blue staining method relative to control. To be noted: GBM1 cells, read-out: Activity. The method in brief: as §4
Data set [6] can be described thus: (§5) Toxicity in iv dosed Hsd:ICR(CD-1) mouse measured up to 14 days. The class given is organism-based. The settings on record: Hsd:ICR(CD-1), in vivo. Summed up: (§6)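 Single iv tail-vein injection in physiological saline (0.9% NaCl) to Hsd:ICR (CD-1) mice; groups of 4 (2 male, 2 female) at doses of 1, 2, 3, 3.5 and 4 mg/kg. Viability/mortality and clinical signs checked during first 30 min and at ~1, 2, 3, 5 h on day 1, then through days 2–15; 14-day observation; body weights recorded; necropsy of all animals.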

Data set [7] concerns Mus musculus. Described as §5. It counts as organism-based. The settings on record: in vivo, 336 h. Summed up:
as §6

The subject of data set [8] is Mus musculus. Briefly: Toxicity in Hsd:ICR(CD-1) mouse assessed as mortality at 3 mg/kg, iv after 1 min. The class given is organism-based. Further details: dose 3 mg/kg, route intravenous. The settings on record: in vivo. Summed up:
as §6

Data set [9] addresses Voltage-gated inwardly rectifying potassium channel KCNH2 (Homo sapiens, UniProt Q12809). Description: Inhibition of human ERG expressed in CHOK1 cells after 5 mins by whole-cell patch clamp assay. The class given is cell-based, CHO-K1.
Data set [10] addresses T1, C-X-C chemokine receptor type 4 (Homo sapiens, UniProt P61073). Description: Antagonist activity at human recombinant CXCR4 expressed in CHO cells assessed as inhibition of SDF1a-induced electrical impedance by dielectric spectroscopic analysis. It counts as functional, cell-based. The method in brief: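 CHO cells expressing recombinant human CXCR4. Antagonist mode: SDF-1a stimulant at 1 nM. Cellular impedance was read by cellular dielectric spectroscopy after incubation at 28 °C. Reference antagonist MIP-II was included. IC50 and KB were derived from concentration–response curves.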

Data set [11] in a line: as §1. It counts as cell-based. To be noted: MT4 cells expressing CXCR4. The method in brief: as §2
The target of data set [12] is T1, C-X-C chemokine receptor type 4. To be noted: GBM2, 1 uM.
Data set [13] shares this target. The settings on record: GBM2, 0.1 uM.
Data set [14] shares this target. The settings on record: GBM2, 1 uM. The source holds these as a separate data set.
For data set [15] the target is unchanged. To be noted: GBM2, 1 uM. The source holds these as a separate data set.
Data set [16] has the same target. The settings on record: GBM2, 0.1 uM. This is another data set of the same source.
The target is the same in data set [17]. The settings on record: GBM2, 1 uM. The source holds these as a separate data set.
For data set [18] the target is unchanged. To be noted: GBM2, 0.1 uM. This is another data set of the same source.
The target is the same in data set [19]. To be noted: GBM2, 1 uM. The source holds these as a separate data set.
Data set [20] relates to Mus musculus. Description: Toxicity in Hsd:ICR(CD-1) mouse assessed as mortality at 2.5 mg/kg, iv after 1 min. Also on record: dose 2.5 mg/kg, route intravenous. To be noted: in vivo. It counts as organism-based.
Data set [21] relates to Mus musculus. Briefly: Toxicity in Hsd:ICR(CD-1) mouse assessed as mortality at 2 mg/kg, iv after 1 min. The class given is organism-based. Further details: dose 2 mg/kg, route intravenous. To be noted: in vivo. The method in brief: as §6
Another data set deals with hERG (KCNH2) (Homo sapiens, UniProt Q12809). Description: Inhibition of human ERG expressed in CHOK1 cells at 10 uM after 5 mins by whole-cell patch clamp assay. The class given is cell-based. The settings on record: CHO-K1 cells expressing human ERG. The method in brief: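 hERG-expressing CHO-K1 cells were tested by automated whole-cell patch-clamp, measuring inhibition of tail current. Compound was applied cumulatively at 0.1, 1 and 10 μM, 5 min each at room temperature. E-4031 served as reference.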
hERG (KCNH2), sequence (Q12809 whole entry): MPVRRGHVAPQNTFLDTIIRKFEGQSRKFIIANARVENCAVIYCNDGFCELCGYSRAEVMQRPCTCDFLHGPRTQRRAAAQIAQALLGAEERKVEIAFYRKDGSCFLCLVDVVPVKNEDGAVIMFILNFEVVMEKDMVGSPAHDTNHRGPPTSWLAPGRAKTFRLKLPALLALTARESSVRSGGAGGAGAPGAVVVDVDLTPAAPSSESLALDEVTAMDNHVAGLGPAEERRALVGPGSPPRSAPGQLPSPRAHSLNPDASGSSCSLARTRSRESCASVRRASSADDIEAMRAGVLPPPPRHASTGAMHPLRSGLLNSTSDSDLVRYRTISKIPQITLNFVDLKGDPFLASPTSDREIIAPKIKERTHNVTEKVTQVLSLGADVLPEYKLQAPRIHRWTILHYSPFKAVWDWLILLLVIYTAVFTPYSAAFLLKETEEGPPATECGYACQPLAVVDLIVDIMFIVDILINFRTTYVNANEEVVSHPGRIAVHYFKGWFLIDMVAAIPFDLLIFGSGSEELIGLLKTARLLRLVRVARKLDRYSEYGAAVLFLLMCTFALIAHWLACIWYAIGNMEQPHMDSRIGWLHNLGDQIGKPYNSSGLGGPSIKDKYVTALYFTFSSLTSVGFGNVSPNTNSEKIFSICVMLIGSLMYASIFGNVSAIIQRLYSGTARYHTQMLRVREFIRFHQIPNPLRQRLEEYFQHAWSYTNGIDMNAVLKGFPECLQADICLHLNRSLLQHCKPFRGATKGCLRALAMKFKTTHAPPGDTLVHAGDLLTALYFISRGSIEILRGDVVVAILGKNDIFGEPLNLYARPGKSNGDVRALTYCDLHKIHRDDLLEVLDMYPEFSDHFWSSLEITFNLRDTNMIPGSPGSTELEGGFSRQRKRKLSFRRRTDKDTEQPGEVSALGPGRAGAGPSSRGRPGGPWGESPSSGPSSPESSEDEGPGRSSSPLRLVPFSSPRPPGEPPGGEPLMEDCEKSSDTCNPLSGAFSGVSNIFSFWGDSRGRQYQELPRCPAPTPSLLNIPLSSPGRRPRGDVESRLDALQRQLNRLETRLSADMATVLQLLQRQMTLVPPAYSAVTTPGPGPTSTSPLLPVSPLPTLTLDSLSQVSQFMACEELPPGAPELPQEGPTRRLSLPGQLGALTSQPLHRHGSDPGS

Data set [22] concerns the target T1, C-X-C chemokine receptor type 4. To be noted: GBM2, 1 uM. This is another data set of the same source.
The subject of data set [23] is GBM1. Briefly: Effect on human GBM1 cell differentiation xenografted in NOD-SCID mouse assessed as decrease in tumor number incubated for 7 days prior to xenografting measured after 40 days by MRI scanning analysis relative to control. It counts as functional, cell-based. The method in brief:
(§7)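 GBM1 neurospheres were pretreated in culture for 7 days, then dissociated, counted and checked for viability by trypan blue. 100.000 live cells were stereotactically injected into the right corpus striatum of 9-week-old NOD-SCID mice. At 40 days, contrast MRI (gadolinium-DTPA 0.25 mmol/kg ip) covered the whole brain and tumor volume was quantified.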

Data set [24] relates to GBM1. Briefly: Effect on human GBM1 cell differentiation xenografted in NOD-SCID mouse assessed as decrease in tumor size incubated for 7 days prior to xenografting measured after 40 days by MRI scanning analysis relative to control. It counts as functional, cell-based. The method in brief:
as §7

Setting [25] is: Human immunodeficiency virus 1, MT4, 120 h.

T1 sequence (P61073 whole entry): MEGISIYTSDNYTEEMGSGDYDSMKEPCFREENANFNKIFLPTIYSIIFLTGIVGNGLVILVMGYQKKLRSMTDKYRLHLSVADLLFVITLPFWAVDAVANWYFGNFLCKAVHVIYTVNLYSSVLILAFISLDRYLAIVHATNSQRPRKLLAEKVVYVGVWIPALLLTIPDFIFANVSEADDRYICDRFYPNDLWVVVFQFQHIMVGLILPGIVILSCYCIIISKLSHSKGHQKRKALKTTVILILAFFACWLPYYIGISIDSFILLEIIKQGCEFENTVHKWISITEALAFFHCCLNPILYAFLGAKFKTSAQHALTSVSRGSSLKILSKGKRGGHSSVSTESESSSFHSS
Voltage-gated inwardly rectifying potassium channel KCNH2, sequence (Q12809 whole entry): as the sequence (Q12809 whole entry) above

For the compound `CC1CCCCN1CCCNCc1ccc(CNCCCN2CCCCC2C)cc1` (mixture of isomers; 11) [listing 1 of 2 here], in the data set on MT4 (read-out: CC50), the CC50 – broadly, the concentration at which the toxic effect on the cells reaches its halfway point – is > 44000 nM. Also, the half-maximal effective concentration (EC50) (as a rule, the concentration that produces a half-maximal response) in data set [1] (mt4) is 130 nM.
Regarding `C[C@@H]1CCCCN1CCCNCc1ccc(CNCCCN2CCCC[C@@H]2C)cc1.Cl` (mixture of isomers), the outcome with CD44null [2] and in the data set on CD44null [3] was Active. Besides, the viability at 168 h in data set [4] and in data set [5] was > 80% each time. In data set [6], this compound registered an MTD at 336 h of 2.5 mg/kg. In the data set with Mus musculus [7], this compound came in with an MLC of 3 mg/kg. Further, in the data set with Mus musculus [8], the Activity entry is given as “Toxic”. Moreover, the IC50 (usually the concentration that inhibits the measured activity by half) in data set [9] is > 100000 nM; in data set [10], 790 nM. The half-maximal cytotoxic concentration (CC50) at 120 h in [11] is 26000 nM. Moreover, the concentration giving a half-maximal response (EC50) in data set [1] (setting [25]) turned out to be 139 nM. The inhibition result in data set [12], in data set [14], in [17] and in data set [19] was “Active” throughout. Also, the inhibition result in data set [13], in data set [15], in data set [16] and in [18] was “inactive” throughout.
Regarding `CC1CCCCN1CCCNCc1ccc(CNCCCN2CCCCC2C)cc1` (mixture of isomers; 1), the CC50 with MT4 is > 25 µg/mL. Moreover, the EC50 in data set [1] (mt4) is 19 nM.
Consider `C[C@@H]1CCCCN1CCCNCc1ccc(CNCCCN2CCCC[C@H]2C)cc1.Cl`, for which the viability at 168 h in data set [4] and in [5] was > 80% in each case. For the same compound, the Activity result in the data set on Mus musculus [20] was “Toxic”. The IC50 was > 100000 nM in data set [9] and 350 nM in data set [10]. The 50% cytotoxic concentration (CC50) at 120 h in data set [11] is > 44000 nM. For the same compound, the EC50 in data set [1] (setting [25]) is 125 nM.
Turning to `C[C@H]1CCCCN1CCCNCc1ccc(CNCCCN2CCCC[C@@H]2C)cc1.Cl`, the outcome with CD44null [2] and in the data set on CD44null [3] was Active. Moreover, the viability at 168 h in data set [4] and in data set [5] was > 80% in each case. For the same compound, the MTD at 336 h in [6] was 1.5 mg/kg. In addition, the MLC in the data set with Mus musculus [7] stood at 2 mg/kg. Also, the Activity entry in the data set on Mus musculus [21] was “Toxic”. Also, the inhibition (commonly the change of the read-out against control, counted positive when it falls) at 5 min, 10 µM at hERG (KCNH2) was < 25%. Further, in [10], the IC50 is 1100 nM. The CC50 at 120 h in [11] is > 44000 nM. Besides, the concentration for a half-maximal effect (EC50) in [1] (setting [25]) was 137 nM. Moreover, in data set [22], the inhibition entry is “Active”. The inhibition entry in data set [16], in data set [17], in data set [18] and in data set [19] was “inactive” each time.
For `CC1CCCCN1CCCNCc1ccc(CNCCCN2CCCCC2C)cc1` (mixture of isomers; 11) [listing 2 of 2 here], the result with GBM1 [23], in the data set with CD44null [2], with GBM1 [24] and in the data set on CD44null [3] was Active.
Regarding `C[C@@H]1CCCCN1CCCNCc1ccc(CNCCCN2CCCC[C@H]2C)cc1` [listing 1 of 2 here], the MTD at 336 h in data set [6] was 2 mg/kg. For the same compound, in the data set with Mus musculus [7], the MLC turned out to be 2.5 mg/kg.
With `C[C@@H]1CCCCN1CCCNCc1ccc(CNCCCN2CCCC[C@H]2C)cc1` [listing 2 of 2 here], the result with CD44null [2] and in the data set with CD44null [3] was Active. In addition, the inhibition result in data set [16], in data set [17], in [18] and in [19] was “inactive” in each case.
